A value given as a limit tells only on which side of the number the result lay.

Drawing on ChEMBL document CHEMBL2203273, “Prostratin and 12-O-tetradecanoylphorbol 13-acetate are potent and selective inhibitors of Chikungunya virus replication” (J Nat Prod, 2012), this text covers selectivity ratio, EC50 and CC50 for 6 molecules.

A short description of series [1]: Selectivity index, ratio of CC50 for african green monkey Vero cells to EC50 for Chikungunya virus 899. In kind it is toxicity, cell-based. Particulars: read-out: Ratio CC50/EC50.
The next series relates to Chikungunya virus. Put plainly: Antiviral activity against Chikungunya virus 899 infected in african green monkey Vero cells assessed as inhibition of virus-induced cytopathic effect incubated for 6 to 7 days by MTS assay. In kind it is functional, cell-based. Conditions: Chikungunya virus, 899, Vero. The gist of the method:
(§1)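 Serial dilutions in MEM Rega3 with 2% FCS, L-glutamine and bicarbonate, added with 4× virus dilution and Vero cells (25 000 cells/well, subcultured 1:4, grown 7 days). Incubated 6−7 days, 37 °C, 5% CO2. Read-out is 5% MTS for 1.5 h, absorbance 498 nm. Data are percent of controls, EC50 from dose–response curves. Wells with >50% protection checked microscopically for CPE or altered morphology. Multiple independent experiments.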
For orientation: Protection from cytopathic effect is a common read-out in antiviral testing.

The nature of series [2]: Cytotoxicity against african green monkey Vero cells by MTS assay. The class given is cell-based. Conditions: chlorocebus sabaeus. The gist of the method: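 Vero cells (25 000/well) with serial compound dilutions in MEM Rega3 with 2% FCS, no virus, for 6−7 days at 37 °C, 5% CO2. Overall metabolism read by 5% MTS for 1.5 h, absorbance 498 nm. Uninfected control OD 0.6−0.8. CC50 is the concentration inhibiting metabolism by 50%, from dose–response curves. Multiple independent experiments.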

Another series concerns Semliki Forest virus. Put plainly: Antiviral activity against Semliki forest virus infected in african green monkey Vero cells assessed as inhibition of virus-induced cytopathic effect incubated for 6 to 7 days by MTS assay. The class given is functional, organism-based. The procedure, abridged: as §1
A further series relates to Sindbis virus. Put plainly: Antiviral activity against Sindbis virus HRsp infected in african green monkey Vero cells assessed as inhibition of virus-induced cytopathic effect incubated for 6 to 7 days by MTS assay. The class given is functional, organism-based. The gist of the method:
as §1

As usually defined, the EC50 is the concentration giving half of the maximal effect. One may read the CC50 as the concentration that lowers cell viability or growth by half. In the case of `CCCCCCCCCCCCCC(=O)O[C@@H]1[C@@H](C)[C@@]2(O)[C@@H](C=C(CO)C[C@@]3(O)C(=O)C(C)=C[C@@H]23)[C@@H]2C(C)(C)[C@]12OC(C)=O`, the selectivity ratio in series [1] was 1.9. Besides, the EC50 in the series on Chikungunya virus came out at 2.8 µM. Moreover, the CC50 in series [2] is 5.3 µM.

In the case of `CCN(CC)CCCC(C)Nc1ccnc2cc(Cl)ccc12` (stereo not given) [CHLOROQUINE], the EC50 worked out at 14 µM in the series with Semliki Forest virus, 11 µM in the series on Sindbis virus and 11 µM in the series with Chikungunya virus. In series [2], this molecule showed a CC50 of 89 µM.

Turning to `CCCCCCCCCCCCCC(=O)O[C@@H]1[C@@H](C)[C@@]2(O)[C@@H](C=C(CO)C[C@]3(O)C(=O)C(C)=C[C@@H]23)[C@@H]2C(C)(C)[C@]12OC(C)=O` [PHORBOL MYRISTATE ACETATE], the EC50 was more than 162 µM in the series on Semliki Forest virus, 2.2 µM with Sindbis virus and 0.0029 µM in the series with Chikungunya virus. Besides, the selectivity ratio in series [1] was determined as 1960. The same molecule yielded a CC50 in series [2] of 5.7 µM.

Consider `CC1=C[C@H]2[C@@]3(O)[C@H](C)[C@@H](O)[C@]4(O)[C@H]([C@@H]3C=C(CO)C[C@]2(O)C1=O)C4(C)C` [PHORBOL], for which the EC50 is more than 274 µM with Semliki Forest virus, more than 274 µM with Sindbis virus and more than 343 µM in the series on Chikungunya virus. For the same molecule, in series [1], the selectivity ratio is more than 1. The molecule further came in with a CC50 in series [2] of more than 343 µM.

Turning to `CC(=O)O[C@@]12C[C@@H](C)[C@@]3(O)[C@@H](C=C(CO)C[C@]4(O)C(=O)C(C)=C[C@@H]34)[C@@H]1C2(C)C` [PROSTRATIN], the EC50 in the series on Semliki Forest virus is more than 256 µM; in the series on Sindbis virus, more than 256 µM; in the series on Chikungunya virus, 2.6 µM. In series [1], the selectivity ratio was 30.3. This molecule also returned a CC50 in series [2] of 79 µM.

In the case of `CCCCCCCCCCCC(=O)O[C@@H]1[C@@H](C)[C@@]2(O)[C@@H](C(=O)C(CO)=C[C@]3(O)C(=O)C(C)=C[C@@H]23)[C@@H]2C(C)(C)[C@]12OC(C)=O` [TRIGOWIIN A], the selectivity ratio in series [1] is more than 2.3. The EC50 with Chikungunya virus was 43.5 µM. Besides, in series [2], the CC50 is more than 100 µM.
